Measured values: ChEMBL document CHEMBL4665801, “Pyrazole-Based Lactate Dehydrogenase Inhibitors with Optimized Cell Activity and Pharmacokinetic Properties” (J Med Chem, 2020)
Activity calls are given as the source filed them. No rule for the calls is given here.

Experiments:
[1] = target: T1, L-lactate dehydrogenase A chain (Homo sapiens, UniProt P00338); assay: Inhibition of recombinant human LDHA using sodium pyruvate as substrate preincubated for 5 mins followed by diaphorase/resazurin addition and measured after 20 mins by fluorescence based assay
[2] = target: T1, L-lactate dehydrogenase A chain; assay: Inhibition of LDHA in human A673 cells assessed as decrease in lactate production incubated for 2 hrs by lactate oxidase-coupled fluorescence based assay; assay type: cell-based
A673 = assay: Cytotoxicity against human A673 cells assessed as reduction in cell viability after 48 hrs by CellTiter-Glo assay; assay type: functional, cell-based; details: A673, 48 h
[3] = target: T1, L-lactate dehydrogenase A chain; assay: Inhibition of LDHA in human MIA PaCa-2 cells assessed as decrease in lactate production incubated for 2 hrs by lactate oxidase-coupled fluorescence based assay; assay type: cell-based
MIA PaCa-2 = assay: Cytotoxicity against human MIA PaCa-2 cells assessed as reduction in cell viability after 48 hrs by CellTiter-Glo assay; assay type: functional, cell-based; details: MIA PaCa-2, 48 h
[4] = target: T1, L-lactate dehydrogenase A chain; assay: Inhibition of GS[HiBiT]GS-tagged LDHA (unknown origin) expressed in HEK-293T cells measured after 1 hr by […]; assay type: cell-based
Summary of the method: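 HEK293T cells were transiently transfected for 24 h with CMV-driven LDHA carrying a C-terminal GS[HiBiT]GS tag, then reseeded at 2500 cells/well in DPBS with Ca/Mg and 1 g/L glucose. […] Cells were lysed with NP40, and 11S (100 nM final) plus furimazine was added.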

[5] = target: L-lactate dehydrogenase B chain (Homo sapiens) (UniProt P07195); assay: Inhibition of recombinant human LDHB using sodium pyruvate as substrate preincubated for 5 mins followed by diaphorase/resazurin addition and measured after 20 mins by fluorescence based assay
Sus scrofa = organism: Sus scrofa; assay: Inhibition of porcine heart MDH using malic acid as substrate preincubated for 10 mins followed by substrate addition and measured after 5 mins by resazurin based fluorescence based assay; details: time 15.0 min

L-lactate dehydrogenase B chain (Homo sapiens), sequence (P07195 2-334 limits assumed): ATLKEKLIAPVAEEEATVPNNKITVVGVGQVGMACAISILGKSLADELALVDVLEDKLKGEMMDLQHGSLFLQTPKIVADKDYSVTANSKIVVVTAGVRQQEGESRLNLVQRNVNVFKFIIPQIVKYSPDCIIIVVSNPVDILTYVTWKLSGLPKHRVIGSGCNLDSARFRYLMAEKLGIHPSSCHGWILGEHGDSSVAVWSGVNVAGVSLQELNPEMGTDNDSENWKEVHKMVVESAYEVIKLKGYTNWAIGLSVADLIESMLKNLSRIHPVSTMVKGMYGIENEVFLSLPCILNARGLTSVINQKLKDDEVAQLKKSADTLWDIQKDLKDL

SMILES | IC50 [1] [nM] | IC50 [2] [nM] | IC50 (A673) [nM] | IC50 [3] [nM] | IC50 (MIA PaCa-2) [nM] | IC50 [4] [nM] | inhibition [5] | inhibition (Sus scrofa)
CC(C)c1ccc(C#Cc2cccc(-c3nn(-c4nc(C(=O)O)cs4)c(CC4CC4)c3Cc3ccc(S(N)(=O)=O)c(F)c3)c2)s1 | 385 | 296 | 528 | 203 | 590 | 179 | Active | inactive
C#Cc1cc(-c2nn(-c3nc(C(=O)O)cs3)c(CC3CC3)c2Cc2ccc(S(N)(=O)=O)c(F)c2)ccc1F | 9 | 902 | 4350 | 660 | 4020 | 253 | Active | inactive
Cc1cc(C#Cc2cccc(-c3nn(-c4nc(C(=O)O)cs4)c(CC4CC4)c3Cc3ccc(S(N)(=O)=O)c(F)c3)c2)cs1 | 87 | 494 | 359 | 657 | 332 | 95 | Active | inactive
NS(=O)(=O)c1ccc(Cc2c(-c3ccc(F)c(C#CC(F)(F)F)c3)nn(-c3nc(C(=O)O)cs3)c2CC2CC2)cc1F | 450 | > 30000 | > 30000 | > 30000 | > 30000 | 14000 | Active | inactive
CC(C)C#Cc1cc(-c2nn(-c3nc(C(=O)O)cs3)c(CC3CC3)c2Cc2ccc(S(N)(=O)=O)c(F)c2)ccc1F | 21 | 284 | 1010 | 487 | 756 | 2050 | Active | inactive
Cc1cc(C#Cc2cccc(-c3nn(-c4nc(C(=O)O)cs4)c(CC4CC4)c3Cc3ccc(S(N)(=O)=O)c(F)c3)c2)c(C)s1 | 235 | 161 | 716 | 218 | 810 | 299 | Active | inactive
Cc1cnc(C#Cc2cccc(-c3nn(-c4nc(C(=O)O)cs4)c(CCC4CC4)c3Cc3ccc(S(N)(=O)=O)c(F)c3)c2)s1 | 33 | 364 | 180 | 417 | 173 | 84 | Active | inactive
NS(=O)(=O)c1ccc(Cc2c(-c3ccc(F)c(C#CCC4CC4)c3)nn(-c3nc(C(=O)O)cs3)c2CC2CC2)cc1F | 31 | 234 | 1020 | 259 | 1030 | 89 | Active | inactive
Cc1cc(C)c(C#Cc2cccc(-c3nn(-c4nc(C(=O)O)cs4)c(CC4CC4)c3Cc3ccc(S(N)(=O)=O)c(F)c3)c2)s1 | 137 | 345 | 528 | 218 | 533 | 201 | Active | inactive
Cc1cc(C#Cc2cccc(-c3nn(-c4nc(C(=O)O)cs4)c(CCC4CC4)c3Cc3ccc(S(N)(=O)=O)c(F)c3)c2)c(C)s1 | 487 | 162 | 402 | 188 | 402 | 299 | Active | inactive
CCC#Cc1cc(-c2nn(-c3nc(C(=O)O)cs3)c(CC3CC3)c2Cc2ccc(S(N)(=O)=O)c(F)c2)ccc1F | 14 | 487 | 716 | 470 | 662 | 112 | Active | inactive
